Paper PMC11261338 (RSC Advances, 2024)

Legend:
myoblast cells (C2C12) [1] = assay: MTT assay, IC50 against myoblast cells; assay type: cell-based; conditions: C2C12, 48 h, read-out: IC50 (μM) C2C12
Procedure, shortened: (§1)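 Cells kept at 37 °C, 5% CO2: AGS in RPMI-1640 and C2C12 in DMEM, each with 10% FBS, 0.25 μg mL−1 amphotericin B and 25 μg mL−1 gentamicin. 5000 cells/well were seeded for 12 h, then given test compound at 1000, 100, 10, 1 and 0.1 μM for 48 h. Untreated cells served as controls.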

[2] = test system: AGS (gastric adenocarcinoma) cells; assay: MTT assay, IC50 against gastric cancer cells; assay type: cell-based; conditions: 48 h, read-out: IC50 (μM) AGS
Procedure, shortened: as §1

[3] = test system: MCF-7 (mammary carcinoma) cells; assay: MTT assay, IC50 against breast cancer cells; assay type: cell-based; conditions: Homo sapiens, MCF7, 48 h, read-out: IC50 (μM) MCF-7
Procedure, shortened: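 MCF-7 cells grown in DMEM with human insulin (10 μg mL−1), 10% FBS, amphotericin B and gentamicin at 37 °C, 5% CO2. Seeded at 5000 cells per well for 12 h, then exposed 48 h to the test compound at 0.1, 1, 10, 100 and 1000 μM, with untreated controls. PBS wash, 0.5 mg mL−1 MTT for 90 min at 37 °C, DMSO solubilisation, A570.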

myoblast cells (C2C12) [4] = assay: MTT cell viability of normal myoblast cells at a single concentration; assay type: cell-based, human; conditions: DHPM 10 μM, 48 hours
Procedure, shortened: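 C2C12 myoblasts were grown in DMEM with 10% FBS, amphotericin B and gentamicin at 37 °C, 5% CO2, and seeded at 5000 cells/well for 12 h. Test compound was applied at 10 μM for 48 h. Cells were washed with PBS, given 0.5 mg mL−1 MTT in PBS for 90 min at 37 °C, and the formazan was dissolved in DMSO with 30 min agitation in the dark. A570 was read, in triplicate.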

| Compound | IC50 (myoblast cells (C2C12) [1]) [µM] | IC50 [2] [µM] | IC50 [3] [µM] | viability (%) of myoblast cells (C2C12) (myoblast cells (C2C12) [4]) [%] |
| --- | --- | --- | --- | --- |
| CCOC(=O)C1=C(C)NC(=S)NC1c1cccc(O)c1 (stereo not shown) [Monastrol, reference compound] | 35.5 ± 6.4 | 40 ± 6.2 | 25.6 ± 7.3 | – |
| CCCCCCCC/C=C\CCCCCCCCOC(=O)C1=C(C)NC(=S)NC1c1ccc(OC)cc1 (stereo not shown) [11i, (Z)-Octadec-9-enyl 4-(4-methoxyphenyl)-6-methyl-2-thioxo-1,2,3,4-tetrahydropyrimidine-5-carboxylate] | 166 ± 8.9 | 101.8 ± 0.6 | 16.4 ± 2.7 | – |
| CCCCCCCC/C=C\CCCCCCCCOC(=O)C1=C(C)NC(=S)NC1c1cccc(Cl)c1 (stereo not shown) [11f, (Z)-Octadec-9-enyl 4-(3-chlorophenyl)-6-methyl-2-thioxo-1,2,3,4-tetrahydropyrimidine-5-carboxylate] | 307 ± 143 | 146 ± 25.9 | 8.8 ± 8.3 | – |
| CCCCCCCC/C=C\CCCCCCCCOC(=O)C1=C(C)NC(=S)NC1c1cccc(O)c1 (stereo not shown) [11c, (Z)-Octadec-9-enyl 4-(3-hydroxyphenyl)-6-methyl-2-thioxo-1,2,3,4-tetrahydropyrimidine-5-carboxylate] | 446 ± 84.2 | 125 ± 6.2 | 28.4 ± 7 | – |
| CCCCCCCC/C=C\CCCCCCCCOC(=O)C1=C(C)NC(=S)NC1c1ccccc1O (stereo not shown) [11b, (Z)-Octadec-9-enyl 4-(2-hydroxyphenyl)-6-methyl-2-thioxo-1,2,3,4-tetrahydropyrimidine-5-carboxylate] | 88.5 ± 6.4 | 20.2 ± 2.1 | 10.1 ± 1.3 | – |
| CCCCCCCC/C=C\CCCCCCCCOC(=O)C1=C(C)NC(=O)NC1c1cccc(O)c1 (stereo not shown) [10c, (Z)-Octadec-9-enyl 4-(3-hydroxyphenyl)-6-methyl-2-oxo-1,2,3,4-tetrahydropyrimidine-5-carboxylate] | 18.4 ± 10.5 | 12.1 ± 0.4 | 2.3 ± 0.4 | ~70 |
| CCCCCCCC/C=C\CCCCCCCCOC(=O)C1=C(C)NC(=S)NC1c1ccc(C)cc1 (stereo not shown) [11h, (Z)-Octadec-9-enyl 6-methyl-2-thioxo-4-(p-tolyl)-1,2,3,4-tetrahydropyrimidine-5-carboxylate] | 362 ± 12.6 | 126 ± 4.6 | 39.2 ± 4.9 | – |
